Cardiac RTF inh: cardiac RTF calcium sensitivity inhibitors, primary screen, biochemical, IANBD-TnC fluorescence, EC70 calcium | 340,000 compounds, 0.12% hits | IANBD-labeled cardiac RTF, Ca2+ fluorescence | Troponin I, cardiac muscle (Homo sapiens) + Troponin T, cardiac muscle (Homo sapiens) + … | AID 493244, 2011 | inhibition, % at 7.15 µM;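 active = inhibition above the mean inhibition of all tested compounds plus 3 SD, cut at about 17% in these data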;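 note: assay run at fixed EC70 calcium of 1.6 mM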
RTF Ca sens act: cardiac RTF calcium sensitivity activators, primary screen, biochemical, IANBD-TnC fluorescence, EC20 calcium. 340,000 compounds, 0.24% hits. activation, % at 7.2 µM. IANBD-labeled TnC RTF fluorescence at EC20 calcium; 0% EC20 calcium, 100% full calcium. AID 493008, 2010;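 active = activation above the mean over all tested compounds plus 3 SD, cut at about 30% in these data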;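 note: rise in fluorescence read as greater calcium sensitivity of cardiac thin filaments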
DDE Tn6 FP inh: inhibitors of Tn6 peptide binding to fibrin DD(E), primary screen, biochemical, fluorescence polarization, human fibrin, Tn6 probe; inhibition, % at 8.3 µM; Fibrin DD(E) TRITC-Tn6 fluorescence polarization displacement; 370,000 compounds, 0.21% hits; Fibrinogen beta chain (Homo sapiens), P02675;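 active = inhibition above a per-campaign cutoff: mean of compounds within control limits plus 3 SD, cut at about 15% in these data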
C-LANA FP: inhibitors of KSHV C-LANA binding to DNA, primary screen, biochemical, fluorescence polarization, FAM-LBS DNA, MBP-C-LANA, single point. 340,000 compounds, 0.078% hits. inhibition, % at 9 µM;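 active = highest replicate inhibition at or above 60% at 9 µM, even if other replicates fall short; inactive = all replicates below 60% inhibition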
DDE Tn7 FP inh: inhibitors of Tn7 peptide binding to fibrin DD(E), primary screen, biochemical, fluorescence polarization, human fibrin, Tn7 probe; AID 720508, 2013; Fibrinogen beta chain (Homo sapiens), P02675; 370,000 compounds, 0.13% hits; FP displacement of FITC-Tn7 peptide from fibrin DD(E); 0% = median of compound wells per plate; inhibition, % at 8.3 µM;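 active = inhibition above the mean of compounds falling within the control limits plus 3 SD of them, cut at about 14% in these data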
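Assay system: Human clot-derived fibrin DD(E) complex | Buffer or medium: Tris/NaCl/CaCl2 buffer, pH 7.8 | Repeats: One replicate per compound | Benchmarks: Aha-Tn7 high control | Measure: % inhibition scaled between sample-field median and high-control FP | Schedule: 10 min plus 3 h, room temperature | Signal: Fluorescence polarization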
Keap1-Nrf2 PPI: Keap1-Nrf2 protein-protein interaction inhibitors, primary screen, biochemical, fluorescence polarization, single point; Kelch-like ECH-associated protein 1 (Homo sapiens), Q14145; Keap1 Kelch-Nrf2 peptide fluorescence polarization, 1536-well; inhibition, % at 9.4 µM; 340,000 compounds, 0.15% hits; in the data active = inhibition above about 12%;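 note: human Keap1 Kelch domain with fluorescein labeled Nrf2 9mer peptide probe; higher means more block of Keap1 binding to Nrf2 peptide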
Target sequence (Q14145 whole entry, looked up, the tested form may be a part): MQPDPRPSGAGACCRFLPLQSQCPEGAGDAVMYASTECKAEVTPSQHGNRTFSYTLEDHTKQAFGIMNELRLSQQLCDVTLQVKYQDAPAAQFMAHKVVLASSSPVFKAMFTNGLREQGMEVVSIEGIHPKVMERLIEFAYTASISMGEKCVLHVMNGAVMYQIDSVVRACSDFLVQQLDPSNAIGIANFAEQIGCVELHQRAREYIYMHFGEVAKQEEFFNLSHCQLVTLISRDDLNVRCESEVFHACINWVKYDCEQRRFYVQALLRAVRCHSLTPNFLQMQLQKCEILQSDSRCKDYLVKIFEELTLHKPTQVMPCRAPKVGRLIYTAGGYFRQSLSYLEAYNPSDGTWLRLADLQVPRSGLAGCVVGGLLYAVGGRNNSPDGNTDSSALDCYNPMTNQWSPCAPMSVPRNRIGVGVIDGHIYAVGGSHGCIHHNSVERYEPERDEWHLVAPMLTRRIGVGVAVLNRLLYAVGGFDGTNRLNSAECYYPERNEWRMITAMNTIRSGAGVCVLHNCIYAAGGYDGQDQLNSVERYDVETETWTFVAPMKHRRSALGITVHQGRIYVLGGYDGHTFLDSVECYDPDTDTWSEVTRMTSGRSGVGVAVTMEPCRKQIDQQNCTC
Tn6 DDE ctr: counter-screen hit for Tn6 peptide-fibrin DD(E) binding disruption | shares compounds with DDE Tn6 FP inh | TRITC-Tn6 fluorescence polarization displacement; 0% = median of compound wells, not DMSO | inhibition, % at 8.3 µM | 680 compounds, 2% hits | AID 720621;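 active = inhibition above the mean of test compounds lying between the control limits plus 3 SD of those, cut at about 14% in these data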
Tn6 DDE conf: inhibitors of Tn6 peptide binding to fibrin DD(E), confirmation, biochemical, fluorescence polarization, human fibrin, Tn6 probe; shares compounds with DDE Tn6 FP inh; FP displacement of TRITC-Tn6 peptide from DD(E); 0% = per-plate median of test wells; inhibition, % at 8.3 µM; 680 compounds, 10% hits; AID 720631, 2013;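 active = inhibition above the mean of compounds lying within the control limits plus 3 SD, cut at about 16% in these data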
Large screens that a line does not name were inactive (follow-up assays come after a bar, where shown). Rows were chosen to be rich in hits. Some 0.73% of all compounds tested hit in one or more screens of this group.

C[C@H](CO)N1C[C@H](C)[C@@H](CN(C)S(=O)(=O)c2ccc(F)cc2)Oc2ccc(NC(=O)Nc3ccc(C(F)(F)F)cc3)cc2C1=O	DDE Tn6 FP inh 42 | Tn6 DDE ctr inactive | Tn6 DDE conf inactive
O=C(NN=Cc1ccccc1O)c1cccc([N+](=O)[O-])c1	none
Cc1ccc(/C=C2\Oc3c(ccc(O)c3CN3CCN(C)CC3)C2=O)cc1	none
O=C(NCc1ccc(Cl)cc1)C1CCC(CNc2c(N3CCCCC3)c(=O)c2=O)CC1 (centres undefined)	DDE Tn6 FP inh 16 | Tn6 DDE ctr inactive | Tn6 DDE conf inactive
O=C(Nc1ccccc1F)Oc1cccc(OC(=O)Nc2ccccc2F)c1	DDE Tn6 FP inh 15 | Tn6 DDE ctr inactive | Tn6 DDE conf inactive
CCN1CCN(Cc2c(O)ccc3c2O/C(=C\c2ccccc2)C3=O)CC1	none
Nc1ccc(O)c2c1C(=O)c1ccccc1C2=O	DDE Tn6 FP inh 130 | Tn6 DDE ctr inactive | Tn6 DDE conf 102
Cc1[nH]c2ccccc2c1C(=O)c1c(N)[nH]c(C(=O)c2ccc(Br)cc2)c1-c1ccc(Br)cc1	none (no result: Cardiac RTF inh, RTF Ca sens act, C-LANA FP, Keap1-Nrf2 PPI)
COc1ccccc1C(C)NCC(=O)NC(=O)NCc1ccco1 (centres undefined)	DDE Tn6 FP inh 57 | Tn6 DDE ctr inactive | Tn6 DDE conf inactive
CCN(CC)C(=O)CC[C@H]1CC[C@]2(CCCN(S(=O)(=O)c3ccccc3)C2)O1	none (no result: Cardiac RTF inh, RTF Ca sens act, C-LANA FP, Keap1-Nrf2 PPI)
C[C@H](CO)N1C[C@H](C)[C@@H](CN(C)S(=O)(=O)c2cccs2)Oc2ccc(NC(=O)Nc3ccc(C(F)(F)F)cc3)cc2C1=O	DDE Tn6 FP inh 51 | Tn6 DDE ctr inactive | Tn6 DDE conf inactive
CCOC(=O)N1CC=C2C(C#N)=C(N)C(C#N)(C#N)[C@H](c3ccsc3)[C@H]2C1	none
COc1cccc(NC(=O)c2ccccc2N2C(=O)C3C4C=CC(C4)C3C2=O)c1 (centres undefined)	DDE Tn6 FP inh 16 | Tn6 DDE ctr inactive | Tn6 DDE conf inactive
O=C1OC(c2ccccc2)(c2ccccc2)c2ccsc21	DDE Tn6 FP inh 16 (no result: Cardiac RTF inh, RTF Ca sens act, C-LANA FP, Keap1-Nrf2 PPI) | Tn6 DDE ctr inactive | Tn6 DDE conf inactive
Cc1ccnc(SCc2cc(=O)c(OC(=O)c3ccc(C)c([N+](=O)[O-])c3)co2)n1	none (no result: Cardiac RTF inh, RTF Ca sens act, C-LANA FP, Keap1-Nrf2 PPI)
COc1ccc(S(=O)(=O)N(C)CC(=O)Nc2ccccc2OC)cc1	DDE Tn6 FP inh 23 | Tn6 DDE ctr inactive | Tn6 DDE conf inactive
O=C(Nc1ccc(F)cc1)Nc1nnc(-c2ccccc2)o1	none
CCCN1CCN(C(=O)Nc2ccc(OCC)cc2)CC1	DDE Tn6 FP inh 15 | Tn6 DDE ctr inactive | Tn6 DDE conf inactive
C[C@@H]1CN([C@@H](C)CO)C(=O)Cc2cc(NC(=O)Nc3ccc(C(F)(F)F)cc3)ccc2O[C@@H]1CN(C)S(=O)(=O)c1ccc(Cl)cc1	DDE Tn6 FP inh 32 | Tn6 DDE ctr inactive | Tn6 DDE conf inactive
CCN1/C(=C/C=C/c2oc3ccc(-c4ccccc4)cc3[n+]2CC)Oc2ccc(-c3ccccc3)cc21	RTF Ca sens act 998, DDE Tn6 FP inh active | Tn6 DDE ctr 53 | Tn6 DDE conf 93
O=C1c2ccccc2C(=O)c2c(O)c(O)cc(O)c21	DDE Tn6 FP inh 65 | Tn6 DDE ctr inactive | Tn6 DDE conf 88
C[C@H]1[C@@H](OC(=O)Nc2ccc(C(F)(F)F)cc2)CC[C@@]23CCCN2C(=O)CCC[C@@H]13	none (no result: Cardiac RTF inh, RTF Ca sens act, C-LANA FP, Keap1-Nrf2 PPI)
CC(COc1ccc(OC(F)(F)F)cc1)CN1CCC(C(O)(c2ccccc2)c2ccccc2)CC1 (centres undefined)	DDE Tn6 FP inh 22 (no result: Cardiac RTF inh, RTF Ca sens act, C-LANA FP, Keap1-Nrf2 PPI) | Tn6 DDE ctr inactive | Tn6 DDE conf inactive
CCCCc1cc(=O)oc2c(CN(C)C)c(O)ccc12	DDE Tn6 FP inh 16 | Tn6 DDE ctr inactive | Tn6 DDE conf inactive
COc1ccc(/C=C2\SC(=S)N(CCC(=O)N3CCCCC3)C2=O)cc1	none
O=C(Cn1[nH]c(=O)c2ccccc2c1=O)OCC(=O)c1ccccc1Cl	DDE Tn6 FP inh 16 | Tn6 DDE ctr inactive | Tn6 DDE conf inactive
CCN1CC2=C(OC(N)=C(C#N)C2c2ccccc2)/C(=C\c2ccccc2)C1 (centres undefined)	DDE Tn6 FP inh 25 | Tn6 DDE ctr inactive | Tn6 DDE conf inactive
CN(C(=O)C12CC3CC(CC(C3)C1)C2)C1(C)CCS(=O)(=O)C1 (centres undefined)	DDE Tn6 FP inh 15 | Tn6 DDE ctr inactive | Tn6 DDE conf inactive
CCN(CC)c1ccc(/C=c2\sc3nc4ccccc4n3c2=O)c(O)c1	RTF Ca sens act 53, DDE Tn6 FP inh 18 | Tn6 DDE ctr inactive | Tn6 DDE conf inactive
Cc1ccc(S(=O)(=O)N2CCCC2C(c2ccccc2O)c2cn(C)c3ccccc23)cc1 (centres undefined)	none (no result: Cardiac RTF inh, RTF Ca sens act, C-LANA FP, Keap1-Nrf2 PPI)
CC1(C)CC2CN(Cc3ccccc3)S(=O)(=O)N2C1 (centres undefined)	none (no result: Cardiac RTF inh, RTF Ca sens act, C-LANA FP, Keap1-Nrf2 PPI)
O=Cc1ccc(N2CCCC2)o1	none
COc1ccc(N)c2c1C(=O)c1ccccc1C2=O	DDE Tn6 FP inh 72 | Tn6 DDE ctr inactive | Tn6 DDE conf 58
Cc1cc(O)ccc1N=Cc1c(C(F)(F)F)[nH][nH]c1=O	DDE Tn6 FP inh 77 | Tn6 DDE ctr inactive | Tn6 DDE conf inactive
C[C@@H]1CN([C@H](C)CO)C(=O)c2cc(NC(=O)Nc3ccc(C(F)(F)F)cc3)ccc2O[C@H]1CN(C)S(=O)(=O)c1cccs1	DDE Tn6 FP inh 54 | Tn6 DDE ctr inactive | Tn6 DDE conf inactive
CCCCc1cc(=O)oc2c(CN3CCN(C)CC3)c(O)ccc12	none

Assay outcomes deposited in PubChem by several laboratories.
